The source made the active and inactive calls. No cut-off for these calls is given here.
Assays:
[1] = molecular target: T1, Neuropeptide Y receptor type 1 (Homo sapiens) (UniProt P25929); experiment: Antagonist activity at Y1R in human HEL cells assessed as inhibition of pNPY induced [Ca2+] mobilisation; assay type: functional, cell-based
T1 sequence (whole entry): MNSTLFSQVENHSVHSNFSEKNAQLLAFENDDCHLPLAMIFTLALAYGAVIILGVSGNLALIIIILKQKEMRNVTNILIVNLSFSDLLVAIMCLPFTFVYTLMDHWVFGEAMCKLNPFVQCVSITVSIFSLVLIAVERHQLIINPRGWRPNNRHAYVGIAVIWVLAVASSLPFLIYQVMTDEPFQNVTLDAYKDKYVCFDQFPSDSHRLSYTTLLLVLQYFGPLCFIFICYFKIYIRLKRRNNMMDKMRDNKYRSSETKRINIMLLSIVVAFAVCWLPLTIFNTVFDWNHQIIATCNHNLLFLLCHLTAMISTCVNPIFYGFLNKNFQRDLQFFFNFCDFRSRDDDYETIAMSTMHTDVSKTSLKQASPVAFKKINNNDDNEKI

[2] = molecular target: T2, Neuropeptide Y receptor type 1 (Homo sapiens, UniProt P25929); experiment: Displacement of [3H]-UR-MK114 from Y1R in human SK-N-MC cells; assay type: cell-based
T2 sequence (P25929 whole entry): T1 sequence (whole entry)

[3] = molecular target: T1, Neuropeptide Y receptor type 1 (Homo sapiens); experiment: Antagonist activity at Y1R in human MCF-7 cells at 50 nM after 5 to 8 mins by fluorescence confocal microscopy; assay type: functional, cell-based; details: MCF7
In short: (§1)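 MCF-7-Y1 cells (MCF-7 subclone with 2–3-fold higher Y1R expression) pretreated 48 or 72 h with 1 nM 17β-estradiol; live-cell confocal imaging of fluorescent ligand (50–80 nM) after 5–23 min at rt in Leibovitz L15; non-specific binding with excess BIBP 3226 (5 µM or 80–125-fold); autofluorescence control.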

[4] = Chemical stability of the compound in DMSO at below 0 degC; assay type: physicochemical
[5] = Chemical stability in aqueous buffer assessed as compound decomposition after 20 mins at pH 7 by HPCL; assay type: physicochemical; details: read-out: Activity
In short: (§2)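 Compound at 50 µM final (from 1 mM DMSO stock) in PBS pH 7.0, 20 °C; aliquots at 20 and 90 min diluted with acetonitrile/H2O/1% TFA, analysed by RP-HPLC (220 nm); release of parent argininamide quantified against a five-point calibration curve (0.3–25 µM).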

[6] = Chemical stability in aqueous buffer assessed as compound decomposition after 90 mins at pH 7 by HPCL; assay type: physicochemical; details: read-out: Activity; in short: as §2
[7] = molecular target: Neuropeptide Y receptor type 4 (Homo sapiens, UniProt P50391); experiment: Displacement of Cy5-[K4]-hpp from human Y4R expressed in CHO cells by flow cytometry; assay type: cell-based
In short: (§3)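 Flow cytometric displacement of labelled peptides: Cy5-[K4]-hPP on CHO-Y4 cells; Dy-635-pNPY or Cy5-pNPY on CHO-Y2 and HEC-1B-Y5 cells. Test ligands only at 1 and 10 µM or at 0.3 and 1 µM; for the red-excitable ligand, its own fluorescence without peptide was subtracted.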

[8] = molecular target: T3, Neuropeptide Y receptor type 2 (Homo sapiens, UniProt P49146); experiment: Displacement of Dy-635-pNPY from human Y2R expressed in CHO cells by flow cytometry; assay type: cell-based; in short: as §3
T3 sequence (P49146 whole entry): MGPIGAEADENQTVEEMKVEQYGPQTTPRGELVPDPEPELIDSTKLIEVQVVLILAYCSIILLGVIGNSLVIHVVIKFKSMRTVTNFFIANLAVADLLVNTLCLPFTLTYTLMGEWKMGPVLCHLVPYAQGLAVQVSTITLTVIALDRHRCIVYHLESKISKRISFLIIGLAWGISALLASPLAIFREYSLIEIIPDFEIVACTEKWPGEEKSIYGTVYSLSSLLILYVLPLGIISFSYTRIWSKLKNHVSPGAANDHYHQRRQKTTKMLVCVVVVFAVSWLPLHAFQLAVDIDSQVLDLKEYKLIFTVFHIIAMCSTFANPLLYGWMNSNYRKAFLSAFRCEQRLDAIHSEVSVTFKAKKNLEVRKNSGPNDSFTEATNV

[9] = molecular target: T4, Neuropeptide Y receptor type 5 (Homo sapiens, UniProt Q15761); experiment: Displacement of Dy-635-pNPY from human Y5R expressed in HEC-1B cells by flow cytometry
T4 sequence (Q15761 whole entry): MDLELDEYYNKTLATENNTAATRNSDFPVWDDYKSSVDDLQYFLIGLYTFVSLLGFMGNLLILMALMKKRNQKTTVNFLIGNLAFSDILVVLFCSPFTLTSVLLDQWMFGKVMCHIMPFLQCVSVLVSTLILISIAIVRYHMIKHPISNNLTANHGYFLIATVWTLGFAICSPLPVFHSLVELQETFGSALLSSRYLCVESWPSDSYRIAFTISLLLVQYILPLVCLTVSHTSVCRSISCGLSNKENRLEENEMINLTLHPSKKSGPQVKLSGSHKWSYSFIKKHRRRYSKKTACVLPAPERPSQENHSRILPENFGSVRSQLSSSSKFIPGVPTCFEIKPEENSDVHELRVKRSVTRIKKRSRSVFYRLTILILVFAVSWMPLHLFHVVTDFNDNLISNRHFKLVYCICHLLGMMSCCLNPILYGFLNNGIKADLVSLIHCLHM

[10] = molecular target: T2, Neuropeptide Y receptor type 1; experiment: Displacement of [3H]-UR-MK114 from Y1R in human SK-N-MC cells by radioligand competition binding
[11] = molecular target: T1, Neuropeptide Y receptor type 1 (Homo sapiens); experiment: Antagonist activity at Y1R in human MCF-7 cells at 80 nM after 23 mins by fluorescence confocal microscopy; assay type: functional, cell-based; details: MCF7; in short: as §1

Sequence of Neuropeptide Y receptor type 4 (P50391 whole entry): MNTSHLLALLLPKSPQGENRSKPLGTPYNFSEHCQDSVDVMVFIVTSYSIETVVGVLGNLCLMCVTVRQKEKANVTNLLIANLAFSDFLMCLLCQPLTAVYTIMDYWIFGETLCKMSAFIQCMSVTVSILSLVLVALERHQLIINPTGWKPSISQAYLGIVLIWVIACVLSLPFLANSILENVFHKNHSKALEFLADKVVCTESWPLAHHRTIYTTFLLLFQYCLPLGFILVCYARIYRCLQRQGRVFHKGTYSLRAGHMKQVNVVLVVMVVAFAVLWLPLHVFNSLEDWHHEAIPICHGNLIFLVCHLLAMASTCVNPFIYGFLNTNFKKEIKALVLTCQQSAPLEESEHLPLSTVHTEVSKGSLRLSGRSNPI

SMILES	Kb [1] [nM]	Ki [2] [nM]	Stability [4] [months]	further results
Cc1cc(/C=C/C=C/c2ccc(N(C)C)cc2)cc(C)[n+]1CCOCCOCC(=O)/N=C(/N)NCCC[C@@H](NC(=O)C(c1ccccc1)c1ccccc1)C(=O)NCc1ccc(O)cc1.O=C([O-])C(F)(F)F	11	24	12	Activity [3]: Active
Cc1cc(/C=C/c2cc3c4c(c2)CCCN4CCC3)cc(C)[n+]1CCN(CCNC(=O)CCCCCCC(=O)/N=C(\N)NCCC[C@@H](NC(=O)C(c1ccccc1)c1ccccc1)C(=O)NCc1ccc(O)cc1)CCNC(=O)CCCCCCC(=O)/N=C(\N)NCCC[C@@H](NC(=O)C(c1ccccc1)c1ccccc1)C(=O)NCc1ccc(O)cc1.O=C([O-])C(F)(F)F	0.6	100	12	
Cc1cc(/C=C/C=C2\N(C)c3ccc4ccccc4c3C2(C)C)cc(C)[n+]1CCOCCOCCNC(=O)CCCCC(=O)/N=C(/N)NCCC[C@@H](NC(=O)C(c1ccccc1)c1ccccc1)C(=O)NCc1ccc(O)cc1.O=C([O-])C(F)(F)F	8	130	12	
NCCCCCC(=O)/N=C(/N)NCCC[C@@H](NC(=O)C(c1ccccc1)c1ccccc1)C(=O)NCc1ccc(O)cc1	95			
CN(C)c1ccc(/C=C/C=C/c2sc3ccccc3[n+]2CCCC(=O)NCCNC(=O)CCCC(=O)/N=C(/N)NCCC[C@@H](NC(=O)C(c2ccccc2)c2ccccc2)C(=O)NCc2ccc(O)cc2)cc1.O=C([O-])C(F)(F)F	2.4	42	12	
Cc1cc(/C=C/c2cc3c4c(c2)CCCN4CCC3)cc(C)[n+]1CCN(CCNC(=O)CCCCC(=O)/N=C(\N)NCCC[C@@H](NC(=O)C(c1ccccc1)c1ccccc1)C(=O)NCc1ccc(O)cc1)CCNC(=O)CCCCC(=O)/N=C(\N)NCCC[C@@H](NC(=O)C(c1ccccc1)c1ccccc1)C(=O)NCc1ccc(O)cc1.O=C([O-])C(F)(F)F	1.2	61	12	degraded at 20 min [5]: 0%; degraded at 1.5 h [6]: < 0.5%
CN(C)c1ccc(/C=C/C=C/c2sc3ccccc3[n+]2CCCC(=O)O)cc1.O=C([O-])C(F)(F)F			12	
CN(C)c1ccc(/C=C/C=C/c2sc3ccccc3[n+]2CCCC(=O)ON2C(=O)CCC2=O)cc1.O=C([O-])C(F)(F)F			12	
N=C(N)N(CCC[C@@H](NC(=O)C(c1ccccc1)c1ccccc1)C(=O)NCc1ccc(O)cc1)C(=O)NCCCCN	510	38		
Cc1cc(/C=C\C=C2\N(C)c3ccc4ccccc4c3C2(C)C)cc(C)[n+]1CCOCCOCCNC(=O)CCCCCCC(=O)/N=C(/N)NCCC[C@@H](NC(=O)C(c1ccccc1)c1ccccc1)C(=O)NCc1ccc(O)cc1.O=C([O-])C(F)(F)F	7.8	130	12	
NCCCCNC(=O)/N=C(/N)NCCC[C@@H](NC(=O)C(c1ccccc1)c1ccccc1)C(=O)NCc1ccc(O)cc1	16	4.3		
Cc1cc(/C=C/c2cc3c4c(c2)CCCN4CCC3)cc(C)[n+]1CCN(CCNC(=O)CCCNC(=O)CCCC(=O)/N=C(\N)NCCC[C@@H](NC(=O)C(c1ccccc1)c1ccccc1)C(=O)NCc1ccc(O)cc1)CCNC(=O)CCCNC(=O)CCCC(=O)/N=C(\N)NCCC[C@@H](NC(=O)C(c1ccccc1)c1ccccc1)C(=O)NCc1ccc(O)cc1.O=C([O-])C(F)(F)F	1	56	12	Activity [11]: Active
NCCCCCC(=O)NC(N)=NCCC[C@@H](NC(=O)C(c1ccccc1)c1ccccc1)C(=O)NCc1ccc(O)cc1		19		

Second part, led by results:

Kb [1] [nM]	Ki [2] [nM]	Stability [4] [months]	SMILES	further results
7.6	150	12	Cc1cc(/C=C/C=C/c2ccc(N(C)C)cc2)cc(C)[n+]1CCCCNC(=O)/N=C(/N)NCCC[C@@H](NC(=O)C(c1ccccc1)c1ccccc1)C(=O)NCc1ccc(O)cc1.O=C([O-])C(F)(F)F	
4.1	97	12	Cc1cc(/C=C/c2cc3c4c(c2)CCCN4CCC3)cc(C)[n+]1CCOCCOCCOCCC(=O)/N=C(/N)NCCC[C@@H](NC(=O)C(c1ccccc1)c1ccccc1)C(=O)NCc1ccc(O)cc1.O=C([O-])C(F)(F)F	
12	23	12	Cc1cc(/C=C/c2cc3c4c(c2)CCCN4CCC3)cc(C)[n+]1CCCCCC(=O)/N=C(/N)NCCC[C@@H](NC(=O)C(c1ccccc1)c1ccccc1)C(=O)NCc1ccc(CNC(N)=O)cc1.O=C([O-])C(F)(F)F	degraded at 20 min [5]: 0%; degraded at 1.5 h [6]: < 0.5%; Activity [3]: Active
	29	12	Cc1cc(/C=C/c2cc3c4c(c2)CCCN4CCC3)cc(C)[n+]1CCCCCC(=O)/N=C(/N)NCCC[C@@H](NC(=O)C(c1ccccc1)c1ccccc1)C(=O)NCc1ccc(O)cc1.O=C([O-])C(F)(F)F	
3.7	50	12	Cc1cc(/C=C/C=C/c2ccc(N(C)C)cc2)cc(C)[n+]1CCCCCC(=O)/N=C(/N)NCCC[C@@H](NC(=O)C(c1ccccc1)c1ccccc1)C(=O)NCc1ccc(O)cc1.O=C([O-])C(F)(F)F	
11	38	12	Cc1cc(/C=C/c2cc3c4c(c2)CCCN4CCC3)cc(C)[n+]1CCCNC(=O)CCCC(=O)/N=C(/N)NCCC[C@@H](NC(=O)C(c1ccccc1)c1ccccc1)C(=O)NCc1ccc(O)cc1.O=C([O-])C(F)(F)F	
6	22	12	Cc1cc(/C=C/c2cc3c4c(c2)CCCN4CCC3)cc(C)[n+]1CCNC(=O)CCCC(=O)/N=C(/N)NCCC[C@@H](NC(=O)C(c1ccccc1)c1ccccc1)C(=O)NCc1ccc(O)cc1.O=C([O-])C(F)(F)F	degraded at 20 min [5]: 1%; degraded at 1.5 h [6]: 2.6%; IC50 [7]: > 10000 nM; Ki [7]: > 3000 nM; IC50 [8]: > 10000 nM; Ki [8]: > 3000 nM; Activity [3]: Active; IC50 [9]: > 10000 nM; Ki [9]: > 5000 nM; Ki [10]: 22 nM
6.8	96	12	Cc1cc(/C=C/C=C2\N(C)c3ccc4ccccc4c3C2(C)C)cc(C)[n+]1CCOCCOCCNC(=O)CCCC(=O)/N=C(/N)NCCC[C@@H](NC(=O)C(c1ccccc1)c1ccccc1)C(=O)NCc1ccc(O)cc1.O=C([O-])C(F)(F)F	
7.2	140	12	Cc1cc(/C=C/c2cc3c4c(c2)CCCN4CCC3)cc(C)[n+]1CCCCNC(=O)/N=C(/N)NCCC[C@@H](NC(=O)C(c1ccccc1)c1ccccc1)C(=O)NCc1ccc(O)cc1.O=C([O-])C(F)(F)F	

Reference: ChEMBL document CHEMBL1773009, “Red-fluorescent argininamide-type NPY Y1 receptor antagonists as pharmacological tools” (Bioorg Med Chem, 2011)
